Assays:
MDA-MB-231 cells = test: MTT cell viability assay, MDA-MB-231; type: cell-based, human; details: highest dose 100 μM, compared to unconjugated [Re(CO)3(H2O)3]+
4T1 cells = test: MTT cell viability assay, 4T1; type: cell-based, mouse; details: highest dose 100 μM, compared to unconjugated [Re(CO)3(H2O)3]+
In short: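 4T1 cells were kept in DMEM with 10% FBS and penicillin/streptomycin at 37 °C, 5% CO2, then seeded at 2000 cells/100 μL. Test compound or free [Re(CO)3(H2O)3]+ was applied at 0.1–100 μM for 24 h. Cells were washed 3× with PBS and grown 48 h in DMEM/10% FBS. MTT was added for 4 h, cells were solubilised with SDS, and absorbance was read at 595 nm.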

LHRH receptor = biological target: T1, LHRH receptor (Homo sapiens, UniProt P30968); test: LHRH receptor competition assay of 99mTc conjugate, MDA-MB-231; type: cell-based; details: MDA-MB-231 cells, cotreatment with 100 μg LHRH, 1 μCi, 37 °C, γ counter; n = 3
T1 sequence (P30968 1-328): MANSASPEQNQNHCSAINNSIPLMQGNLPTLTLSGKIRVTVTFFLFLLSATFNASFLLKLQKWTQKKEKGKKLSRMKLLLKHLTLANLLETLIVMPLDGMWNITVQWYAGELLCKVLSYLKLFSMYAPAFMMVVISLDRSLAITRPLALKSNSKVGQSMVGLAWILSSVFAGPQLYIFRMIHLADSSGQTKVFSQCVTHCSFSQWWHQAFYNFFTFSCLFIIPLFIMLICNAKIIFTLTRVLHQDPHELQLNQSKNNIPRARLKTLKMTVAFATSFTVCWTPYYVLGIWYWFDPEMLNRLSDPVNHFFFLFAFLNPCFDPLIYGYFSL
In short: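 MDA-MB-231 cells were grown in DMEM with 5 mM L-glutamine, 1% penicillin/streptomycin and 10% FBS at 37 °C, 5% CO2. Cells were seeded at 2 × 10^5 per well and cultured 48 h. 1 μCi (0.037 MBq) of 99mTc-labelled conjugate was added together with 100 μg LHRH and incubated at 37 °C for 15, 30, 60 and 120 min (n = 3). Cells were washed 3× in PBS, trypsinised and γ-counted. Uptake is % of cell counts over total counts, reported as mean ± SEM.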

Substance | cytotoxicity at the highest dose (MDA-MB-231 cells) | cytotoxicity at the highest dose (4T1 cells) | cell uptake with LHRH cotreatment (competition) (LHRH receptor)
Re-Acdien-LHRH: Acdien-LHRH reacted with equimolar [Re(CO)3(H2O)3]+; nonradioactive rhenium-LHRH conjugate | did not induce cytotoxicity |  | 
Re-Acdien-peg-LHRH: PEGylated Acdien-peg-LHRH chelated with [Re(CO)3(H2O)3]+ | did not induce cytotoxicity | did not induce cytotoxicity | 
^99mTc-Acdien-LHRH: Acdien-LHRH radiolabeled with [99mTc(CO)3]+ from Isolink kit |  |  | decrease
